Assay results as given in paper PMC10470302 (iScience, 2023).
Values belong to the molecule of their own block, whether it stands above or below them.

Columns and labels:
[1] = tested on: Ser2/Thr4 phosphorylation on RNA polymerase II, HEK293 cells; experiment: Western blot of Pol II phosphorylation after flavopiridol; format: cell-based, human; details: time course (Figure S10A)
[2] = tested on: CHERP recruitment to the genome, HEK293 cells; experiment: ChIP-seq of CHERP; format: cell-based, human; details: 2μM flavopiridol, HA-CHERP in HEK293 cells, HA antibody ChIP-seq
CHERP (SCAF6) = CHERP (SCAF6) (UniProt Q8IWX8); experiment: GST-CTD pull-down, label-free LC-MS/MS; details: reference: GST-CTD, buffer with no kinase; sites S2
[3] = tested on: pSer2 Pol II and CHERP in HEK293 cells; experiment: Immunofluorescence colocalization of CHERP and pSer2 Pol II; format: cell-based, human; details: transfected HEK293 cells, confocal, no flavopiridol, N = 7
Procedure, shortened: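 HEK293 cells were transfected (Fugene, 1:3 plasmid:reagent) with HA-CHERP or HA-CHERPΔCID, fixed 15 min in 1% formaldehyde at room temperature, and permeabilized with 0.2% Triton X-100. They were blocked 30 min in 2% BSA, then given primary antibody and Alexa Fluor 488/568 secondary, 1 h each at room temperature. Pearson coefficients were computed with threshold, from 7 cells across at least two biological replicates.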

[4] = tested on: Pol II (RPB1, pSer2, pThr4), HEK293 cells; experiment: Co-immunoprecipitation with Pol II; format: cell-based, human; details: HEK293 extracts, western blot, at least three independent replicates
Procedure, shortened: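 Protein G beads were loaded overnight at 4°C with 3 µg antibody or control IgG. 250 µg protein was bound for 2 h, washed three times, eluted by boiling 5 min in 2× SDS buffer, then immunoblotted.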

Molecule: CN1CC[C@H](c2c(O)cc(O)c3c(=O)cc(-c4ccccc4Cl)oc23)[C@H](O)C1 [flavopiridol]
Ser2/Thr4 phosphorylation on RNA polymerase II [1]: caused Ser2/Thr4 phosphorylation to be reduced | CHERP recruitment to the genome with flavopiridol [2]: great reduction of CHERP recruitment to the genome

fold change (CHERP (SCAF6)): 2.9
Molecule: yeast CTD (GST-yCTD 26x) CTD, 26 heptad repeats GST-CTD treated with DYRK1A

B1: CHERP: calcium homeostasis endoplasmic reticulum protein; endogenous or HA-tagged full-length (protein)
chain: MEMPLPPDDQELRNVIDKLAQFVARNGPEFEKMTMEKQKDNPKFSFLFGGEFYSYYKCKLALEQQQLICKQQTPELEPAATMPPLPQPPLAPAAPIPPAQGAPSMDELIQQSQWNLQQQEQHLLALRQEQVTAAVAHAVEQQMQKLLEETQLDMNEFDNLLQPIIDTCTKDAISAGKNWMFSNAKSPPHCELMAGHLRNRITADGAHFELRLHLIYLINDVLHHCQRKQARELLAALQKVVVPIYCTSFLAVEEDKQQKIARLLQLWEKNGYFDDSIIQQLQSPALGLGQYQATLINEYSSVVQPVQLAFQQQIQTLKTQHEEFVTSLAQQQQQQQQQQQQLQMPQMEAEVKATPPPPAPPPAPAPAPAIPPTTQPDDSKPPIQMPGSSEYEAPGGVQDPAAAGPRGPGPHDQIPPNKPPWFDQPHPVAPWGQQQPPEQPPYPHHQGGPPHCPPWNNSHEGMWGEQRGDPGWNGQRDAPWNNQPDAAWNSQFEGPWNSQHEQPPWGGGQREPPFRMQRPPHFRGPFPPHQQHPQFNQPPHPHNFNRFPPRFMQDDFPPRHPFERPPYPHRFDYPQGDFPAEMGPPHHHPGHRMPHPGINEHPPWAGPQHPDFGPPPHGFNGQPPHMRRQGPPHINHDDPSLVPNVPYFDLPAGLMAPLVKLEDHEYKPLDPKDIRLPPPMPPSERLLAAVEAFYSPPSHDRPRNSEGWEQNGLYEFFRAKMRARRRKGQEKRNSGPSRSRSRSKSRGRSSSRSNSRSSKSSGSYSRSRSRSCSRSYSRSRSRSRSRSRSSRSRSRSQSRSRSKSYSPGRRRRSRSRSPTPPSSAGLGSNSAPPIPDSRLGEENKGHQMLVKMGWSGSGGLGAKEQGIQDPIKGGDVRDKWDQYKGVGVALDDPYENYRRNKSYSFIARMKARDECK
colocalization correlation value (Pearson), CHERP vs pSer2 Pol II [3]: 0.77 | co-immunoprecipitation with Pol II or its phosphorylation forms [4]: interacted with total Pol II
